Paper PMC4285624 (Biochemical pharmacology, 2014)

Experiments:
[1] = biological target: Full length, heterotrimeric human RPA (fl-RPA) (Homo sapiens, UniProt P27694); test: EMSA of full length RPA binding to ssDNA; type: biochemical; details: read-out: In vitro IC50, RPA-DNA binding, compounds titrated 1–125 μM
Summary of the method: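 Recombinant full-length heterotrimeric human RPA (50 nM, E. coli-expressed) was preincubated 30 min with DMSO-dissolved compound (DMSO ≤5%). Bound and free DNA were separated on 6% native gels and quantified by phosphorimager. IC50 came from nonlinear regression; three independent determinations.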

RPA DBD-A/B = RPA DBD-A/B (Homo sapiens, UniProt P27694); test: EMSA of RPA DBD-A/B binding to DNA; type: biochemical; details: 150 nM DBD-A/B, compounds 25–100 μM
Sequence of RPA DBD-A/B (P27694 181-432): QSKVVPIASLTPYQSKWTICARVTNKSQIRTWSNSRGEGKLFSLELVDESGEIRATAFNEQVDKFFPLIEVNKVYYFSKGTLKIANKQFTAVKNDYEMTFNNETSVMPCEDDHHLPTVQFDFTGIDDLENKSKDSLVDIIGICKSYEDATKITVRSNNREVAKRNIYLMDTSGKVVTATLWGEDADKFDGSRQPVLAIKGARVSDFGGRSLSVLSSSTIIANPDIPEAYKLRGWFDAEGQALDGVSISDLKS
Summary of the method: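 The RPA181–432 DBD-A/B fragment was expressed in E. coli BL21(DE3) as a SUMO-His6 fusion (0.5 mM IPTG, 3 h, 37 °C). It was Ni-NTA purified, SUMO-cleaved with ULP1, and polished by size exclusion. Protein was preincubated 30 min with compound, then mixed with 2.5 nM 5′-32P 34-base DNA for 5 min at room temperature. Products were run on 6% native gels at 4 °C and quantified by phosphorimager.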

[2] = test system: peripheral blood lymphocytes; details: cited from earlier work
[3] = cited from earlier work
lung cancer cell line = details: cited from earlier work

Sequence of Full length, heterotrimeric human RPA (fl-RPA) (P27694 whole entry): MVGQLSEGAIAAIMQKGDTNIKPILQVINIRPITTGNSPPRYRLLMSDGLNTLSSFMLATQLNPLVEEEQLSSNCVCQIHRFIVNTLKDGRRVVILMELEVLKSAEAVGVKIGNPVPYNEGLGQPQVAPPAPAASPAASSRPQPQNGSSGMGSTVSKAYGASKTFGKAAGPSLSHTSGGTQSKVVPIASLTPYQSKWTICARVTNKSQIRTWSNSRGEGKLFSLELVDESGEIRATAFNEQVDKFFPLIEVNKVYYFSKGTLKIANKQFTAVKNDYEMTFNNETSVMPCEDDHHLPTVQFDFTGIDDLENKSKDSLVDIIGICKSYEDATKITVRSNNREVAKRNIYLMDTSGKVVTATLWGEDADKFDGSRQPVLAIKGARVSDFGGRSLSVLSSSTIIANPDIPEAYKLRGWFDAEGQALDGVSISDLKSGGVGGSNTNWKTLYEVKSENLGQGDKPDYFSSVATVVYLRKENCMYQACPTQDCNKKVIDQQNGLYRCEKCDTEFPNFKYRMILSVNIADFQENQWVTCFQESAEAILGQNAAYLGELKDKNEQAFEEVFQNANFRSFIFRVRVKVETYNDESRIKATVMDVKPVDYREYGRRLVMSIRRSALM
Sequence of Full length, heterotrimeric human RPA (fl-RPA) (P15927 whole entry partner): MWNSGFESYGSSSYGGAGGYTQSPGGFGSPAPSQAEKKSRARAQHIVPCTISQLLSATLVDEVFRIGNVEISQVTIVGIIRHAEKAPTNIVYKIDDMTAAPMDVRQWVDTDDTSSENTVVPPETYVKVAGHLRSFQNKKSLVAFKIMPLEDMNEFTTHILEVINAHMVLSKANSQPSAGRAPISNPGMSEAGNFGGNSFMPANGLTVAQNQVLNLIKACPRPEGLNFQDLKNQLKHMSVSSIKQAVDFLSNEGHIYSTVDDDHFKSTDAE
Sequence of Full length, heterotrimeric human RPA (fl-RPA) (P35244 whole entry partner): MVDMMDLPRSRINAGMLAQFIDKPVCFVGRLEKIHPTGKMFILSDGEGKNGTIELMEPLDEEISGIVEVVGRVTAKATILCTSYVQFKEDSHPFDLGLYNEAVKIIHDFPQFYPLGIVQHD

## CCOc1ccc2cc(C3CC(c4ccc(Br)cc4)=NN3C(=O)CCC(=O)O)c(Cl)nc2c1 (stereo not drawn) [TDRL-505]
[1]
  IC50: 38 µM
RPA DBD-A/B
  inhibition of RPA DBD-A/B-DNA interaction: inhibit RPA DBD-A/B-DNA interaction
[2]
  cytotoxic effects on peripheral blood lymphocytes: minimal cytotoxic effects
[3]
  cell cycle effect: G1 cell cycle arrest
Lung cancer cell line; lung cancer cell line, published data
  synergy with Pt: synergy
Lung cancer cell line; lung cancer cells, flow cytometry based Annexin-PI staining assay
  synergy with etoposide: highly synergistic
